Results on 11 compounds are retold here after publication PMC3774598 (Biochemistry, 2013).

Test [1] deals with T1, saFabI (Staphylococcus aureus, UniProt Q6GI75).
T1 sequence (Q6GI75 1-256): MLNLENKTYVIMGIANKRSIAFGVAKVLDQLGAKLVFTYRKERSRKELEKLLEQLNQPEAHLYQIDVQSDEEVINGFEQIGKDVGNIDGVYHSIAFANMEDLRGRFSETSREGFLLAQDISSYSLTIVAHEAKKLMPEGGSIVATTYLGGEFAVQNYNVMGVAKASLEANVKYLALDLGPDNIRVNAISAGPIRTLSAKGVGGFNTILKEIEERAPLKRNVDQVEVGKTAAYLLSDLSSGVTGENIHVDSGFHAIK
Nature of the test: Jump dilution assay. The format is biochemical. The settings on record: for k-1: footnote c: jump dilution curve fitted to Eq 1; for tR: residence time tR = 1/k-1, k-1 from jump dilution (c); for recovery of enzyme activity after dilution: 1:200 dilution after overnight preincubation with NADP+. The essentials:
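Enzyme expressed in E. coli BL21(DE3) and purified by Ni2+ affinity and size exclusion. 10 μM enzyme was preincubated overnight at room temperature with 15 μM inhibitor and 500 μM NADP+. NADPH oxidation was read at 340 nm, 20 °C, and fitted to the Morrison–Walsh integrated equation.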

Test [2] deals with T1, saFabI. In words: Forward progress curve kinetics of saFabI inhibition. The note with it: for potency estimated from few doses: read-out: Ki; for tR: residence time tR = 1/k-1, k-1 from progress curves (b); for slow-binding inhibition of saFabI: curvature of progress curves. It is filed as biochemical.
Test [3] deals with saFabI R40Q/K41N/S44L (Staphylococcus aureus, UniProt Q6GI75, K41N/R40Q/S44L). Nature of the test: 32P-NAD+ dissociation kinetics. It is filed as binding. The note with it: for k-1: footnote d: 32P-NAD-based dissociation curve fitted to Eq 5; for tR: residence time tR = 1/k-1, k-1 from 32P-NAD dissociation (d).

For `Cc1ccc(Oc2ccccc2)c(O)c1` [PT53, 5-Methyl-2-phenoxyphenol], in test [1], the k-1 is given as 4.53 ± 0.08 ^c hr^-1 and the tR is 13.2 ^c min. Also, in test [2], the potency estimated from few doses is 380 ± 30 pM and the tR was 17.3 ^b min.
As to `CCCCCc1ccc(Oc2ccccc2)c(O)c1` [PT03], in test [3], the k-1 is 0.32 ± 0.17 ^d hr^-1 and the tR is 187.5 ^d min. In test [2], the tR is on record as 300.0 ^b min.
The corresponding values for `CCCc1ccc(Oc2ccccc2)c(O)c1` [PT02] are 0.57 ± 0.09 ^d hr^-1, 105.3 ^d min and 60.9 ^b min.
On to `N#Cc1ccccc1Oc1ccc(Cl)cc1O` [PT447], for which, in test [3], the k-1 is recorded as 0.47 ± 0.08 ^d hr^-1 and the tR is recorded as 127.7 ^d min. Besides, the “recovery of enzyme activity after dilution” value in test [1] is recorded as “partially recovered”. In test [2], the tR is 136.4 ^b min.
On to `CCc1ccc(Oc2ccccc2)c(O)c1` [PT01], for which, in test [3], the k-1 is recorded as 0.72 ± 0.08 ^d hr^-1 and the tR is 83.3 ^d min. Besides, the tR in test [2] was 63.8 ^b min.
In the case of `Oc1ccccc1Oc1ccccc1` [PT51], in test [2] (in words), the “slow-binding inhibition of saFabI” value is “slow-binding inhibition could not be observed”. In test [2], this compound had a tR not above 1 min.
In the case of `CCCCCCc1ccc(Oc2ccccc2)c(O)c1` [PT04, 5-hexyl-2-phenoxyphenol], in test [3], the k-1 is recorded as 0.13 ± 0.04 ^d hr^-1 and the tR is on record as 461.5 ^d min.
For `N#Cc1ccccc1Oc1ccc(Br)cc1O` [PT443], the tR in test [2] is recorded as 210.9 ^b min.
Take `O=[N+]([O-])c1ccc(Oc2ccccc2)c(O)c1` [PT104]: in test [2] (in words), the “slow-binding inhibition of saFabI” value is given as “clear slow-binding inhibition”. Besides, in test [2], the potency estimated from few doses was 1490 ± 270 pM and the tR is on record as 6.6 ^b min.
`CCCCCCc1ccc(Oc2ccccc2C)c(O)c1` [PT70]: the “change of affinity by the 2′-substituent” value in test [2] (B-ring ortho position SAR, in words, PT70 data not shown) is “increased affinity”.
As to `Oc1cc(Cl)ccc1Oc1ccccc1` [PT52], the figures for the k-1 in test [3] and in test [1] were 2.13 ± 0.41 ^d hr^-1 and 2.33 ± 0.03 ^c hr^-1, respectively. Further, the tR in test [3] is 28.2 ^d min; in test [1] it was 25.8 ^c min; in test [2], 35.3 ^b min. For the same compound, the “recovery of enzyme activity after dilution” value in test [1] was “full recovery of enzyme activity”.
